Data reported in paper PMC3379667 (Diabetes, 2012).
No end group written: not given here.

How the values were obtained:
[1] = system: healthy individuals and persons with T2DM; conditions: iv infusion 4 pmol/kg/min, cited from earlier work
[2] = system: humans with NGT, IGT, or T2DM; experiment: Graded glucose infusion; assay type: in vivo, human; conditions: for increase of ISR iAUC during the first 40 min compared with albumin: P ≤0.0005; for increase of 240-min ISR iAUC/glucose iAUC compared with albumin: P ≤0.007 vs. albumin
Procedure, shortened: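 Subjects fasted 10 h. Arterialized venous blood was drawn from a hand heated to 50–55°C. Glucose ≥120 mg/dL was lowered to 100–120 mg/dL with IV insulin (∼0.01 units/kg every 30 min), then held stable 20 min. Four blinded 240-min GGIs ≥2 weeks apart gave IV peptide or albumin (peptides 4 pmol·kg−1·min−1 in saline/1% albumin). Glucose measured by glucose oxidase; C-peptide by chemiluminescent immunometric assay; ISR by stochastic deconvolution; iAUCs; mixed-effects models, one-tailed t tests.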

[3] = system: humans with NGT, IGT, or T2DM; experiment: Symptomatic effects of peptide infusions; assay type: in vivo, human; conditions: all three groups; for subjects with mild diarrhea and/or loose stools: within several hours of the infusion
[4] = Plasma IR-GIP and IR-xenin levels during and after peptide infusion; assay type: in vivo; conditions: human, iv, 4 pmol ⋅ kg^−1 ⋅ min^−1
Procedure, shortened: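 Peptides were infused IV at 4 pmol·kg−1·min−1 in saline with 1% albumin during the graded glucose infusion. Plasma IR-GIP was measured by total-GIP ELISA and IR-xenin by an in-house ELISA. IR-xenin half-life came from levels sampled after infusions stopped (n = 6).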

[5] = system: healthy humans; conditions: intravenous infusion of neurotensin alone; cited from earlier work

Compound | increase of insulin release during a hyperglycemic clamp ([1]; healthy individuals) | effect on insulin release during a hyperglycemic clamp ([1]; persons with T2DM) | ISR iAUC during the first 40 min of the GGI ([2]; subjects with IGT, G+X vs GIP alone P = 0.002) | increase of ISR iAUC during the first 40 min compared with albumin ([2]; subjects with IGT) [fold] | increase of 240-min ISR iAUC/glucose iAUC compared with albumin ([2]; subjects with IGT) [fold] | time of peak early insulin secretory response (ISR) ([2]; subjects with IGT, time into the infusions) [min] | ISR iAUC during the first 40 min of the GGI ([2]; subjects with NGT, G+X vs GIP alone P = 0.048) | increase of ISR iAUC during the first 40 min compared with albumin ([2]; subjects with NGT) [fold] | increase of 240-min ISR iAUC/glucose iAUC compared with albumin ([2]; subjects with NGT) [fold] | time of peak early insulin secretory response (ISR) ([2]; subjects with NGT, time into the GGI) [min] | ISR iAUC during the first 40 min of the GGI ([2]; subjects with T2DM, G+X vs GIP alone P = 0.18) | increase of ISR iAUC during the first 40 min compared with albumin ([2]; subjects with T2DM) [fold] | increase of 240-min ISR iAUC/glucose iAUC compared with albumin ([2]; subjects with T2DM) [fold] | increase of resting heart rate [3] | reduction of mean arterial blood pressure [3] | subjects with mild diarrhea and/or loose stools [3] [%] | half-life [4] [min] | change in blood pressure or plasma levels of glucose, insulin, or glucagon [5]
CC[C@H](C)[C@H](NC(=O)[C@H](CO)NC(=O)[C@H](Cc1ccc(O)cc1)NC(=O)[C@H](CC(=O)O)NC(=O)[C@H](CO)NC(=O)[C@@H](NC(=O)[C@H](Cc1ccccc1)NC(=O)[C@@H](NC(=O)CNC(=O)[C@H](CCC(=O)O)NC(=O)[C@H](C)NC(=O)[C@@H](N)Cc1ccc(O)cc1)[C@@H](C)O)[C@@H](C)CC)C(=O)N[C@@H](C)C(=O)N[C@@H](CCSC)C(=O)N[C@@H](CC(=O)O)C(=O)N[C@@H](CCCCN)C(=O)N[C@H](C(=O)N[C@@H](Cc1c[nH]cn1)C(=O)N[C@@H](CCC(N)=O)C(=O)N[C@@H](CCC(N)=O)C(=O)N[C@@H](CC(=O)O)C(=O)N[C@@H](Cc1ccccc1)C(=O)N[C@H](C(=O)N[C@@H](CC(N)=O)C(=O)N[C@@H](Cc1c[nH]c2ccccc12)C(=O)N[C@@H](CC(C)C)C(=O)N[C@@H](CC(C)C)C(=O)N[C@@H](C)C(=O)N[C@@H](CCC(N)=O)C(=O)N[C@@H](CCCCN)C(=O)NCC(=O)N[C@@H](CCCCN)C(=O)N[C@@H](CCCCN)C(=O)N[C@@H](CC(N)=O)C(=O)N[C@@H](CC(=O)O)C(=O)N[C@@H](Cc1c[nH]c2ccccc12)C(=O)N[C@@H](CCCCN)C(=O)N[C@@H](Cc1c[nH]cn1)C(=O)N[C@@H](CC(N)=O)C(=O)N[C@H](C(=O)N[C@H](C(=O)N[C@@H](CCC(N)=O)C(=O)O)[C@@H](C)O)[C@@H](C)CC)C(C)C)[C@@H](C)CC [GIP, glucose-dependent insulinotropic polypeptide] | approximately fourfold | ineffective | 10,016 ± 1,524 pmol insulin secreted/40 min | 6.1 | 1.5 | 20 | 7,998 ± 1,263 pmol insulin secreted/40 min | 4.6 | 1.7 | ≤ 10 | 10,062 ± 2,290 pmol insulin secreted/40 min | 8.7 | 1.9 | ~8 bpm | 10–15 mmHg | 14 |  | 
MLTKFETKSARVKGLSFHPKRPWIL [xenin-25, Xenin-25] |  |  |  |  |  |  |  |  |  |  |  |  |  | no effect | no effect | 21 | 2.5 ± 0.3 | 
neurotensin |  |  |  |  |  |  |  |  |  |  |  |  |  |  |  |  |  | no significant change
